Assay outcomes deposited in PubChem BioAssay by The Scripps Research Institute Molecular Screening Center.
CHRM4 agonist: CHRM4 agonism in calcium assay | P08173 | CHO-K1 hM4/Gqi5, Fluo-8 calcium fluorescence; vehicle 0%, full acetylcholine response 100% | activation, % at 3 µM | 360,000 compounds, 0.14% hits | AID 624127;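 active = activation above the run mean over all test wells plus 3 SD, cut at about 32% in these data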;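 note: peak over basal fluorescence ratio per well then scaled between controls; 0% = DMSO wells and 100% = acetylcholine at EC100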
Target sequence (P08173 whole entry, looked up): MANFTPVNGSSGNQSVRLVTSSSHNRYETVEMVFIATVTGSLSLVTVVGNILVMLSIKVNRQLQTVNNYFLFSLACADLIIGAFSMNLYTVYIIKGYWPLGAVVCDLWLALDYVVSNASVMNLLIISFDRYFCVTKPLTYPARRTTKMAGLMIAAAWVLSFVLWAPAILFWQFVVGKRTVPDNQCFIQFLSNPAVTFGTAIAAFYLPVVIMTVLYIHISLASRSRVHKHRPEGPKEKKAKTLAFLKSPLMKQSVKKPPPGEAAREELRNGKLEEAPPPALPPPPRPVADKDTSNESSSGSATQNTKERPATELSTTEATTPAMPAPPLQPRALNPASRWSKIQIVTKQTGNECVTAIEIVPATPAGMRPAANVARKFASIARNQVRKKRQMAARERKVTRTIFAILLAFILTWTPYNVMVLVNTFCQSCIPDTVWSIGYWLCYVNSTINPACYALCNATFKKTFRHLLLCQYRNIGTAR
TAAR1 antag: human TAAR1 antagonism; Q96RJ0; CHO RD-HGA16 TAAR1, Fluo-8 calcium fluorescence, antagonist; inhibition, % at 3 µM; 360,000 compounds, 1.5% hits; AID 624466;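 active = inhibition above a per-plate cutoff, the mean inhibition of test compounds on that plate plus 3 SD, cut at about 49% in these data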;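 note: 0% = DMSO plus EC80 beta-PEA response and 100% = DMSO alone without agonist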
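test system = CHO RD-HGA16 cells bearing hTAAR1 | replication = singlicate | controls = DMSO-only wells and EC80 β-PEA-stimulated wells | reagent = EC80 β-phenethylamine stimulus | read-out basis = percent inhibition of PEA-evoked calcium signal, max/basal emission ratio | schedule = seeding 17-24 h prior, 75-min 37 °C, 30-min RT dye loading | signal = kinetic Fluo-8 calcium fluorescence measurement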
TAAR1 ag: agonists of human TAAR1; Q96RJ0; CHO RD-HGA16 TAAR1, Fluo-8 calcium fluorescence; vehicle wells 0%, saturating PEA agonist 100%; activation, % at 3 µM; 360,000 compounds, 0.99% hits; AID 624467;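 active = activation above the mean activation of all test compounds in the run plus 3 SD, cut at about 38% in these data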
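Assay system – CHO-derived RD-HGA16 cells with stable Gα16 and human TAAR1 · Compound dosing – one-point dosing at 3 µM (nominal) · Incubation – 17-24 h seeding, 75 min 37 °C dye, 30 min RT · Measured by – kinetic Fluo-8 calcium fluorescence · Control set – DMSO vehicle as 0%, PEA at EC100 as 100% · Repeats – single well for each compound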
M4 antag: antagonists of human muscarinic M4 receptor (CHRM4); inhibition, % at 3 µM; P08173; CHO-hM4 cells, ACh EC80, Fluo-8 calcium fluorescence; 360,000 compounds, 0.73% hits; AID 624125;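 active = inhibition above its plate's cutoff, the mean inhibition of sample wells plus 3 SD, cut at about 27% in these data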;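 note: 0% = acetylcholine EC80 with DMSO and 100% = DMSO without agonist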
CHRM4 PAM: positive allosteric modulators of human muscarinic M4 receptor; activation, % at 3 µM; P08173; 360,000 compounds, 0.4% hits; CHO-K1 hM4/Gqi5, Fluo-8 calcium fluorescence, ACh EC20; 0% = ACh EC20, 100% = maximal ACh;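 active = activation above its plate's cutoff, the mean activation of sample wells plus 3 SD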
* = called active by the depositor; x = no result shown. In the library only some 3% were active in any assay of this set; here they are far more common.

SMILES	CHRM4 agonist	TAAR1 antag	TAAR1 ag	M4 antag	CHRM4 PAM
Nc1[nH]c(C(=O)c2ccccc2)c(-c2ccc(Br)cc2)c1C(=O)c1ccccc1	x	-39.5	9.5	x	x
Cc1cc(N2CCNC[C@H]2C)ccc1N1CCS(=O)(=O)CC1	x	5.0	1.9	x	x
O=C(NNc1ccccc1[N+](=O)[O-])Nc1ccc(F)cc1	2.6	15.2	41.6*	-6.6	4.0
CC(C)Cn1c(-c2csc3c2CCCC3)n[nH]c1=S	-1.8	x	x	29.9*	-16.2
CC1CCN(S(=O)(=O)c2cccc(C(=O)Oc3ccc([N+](=O)[O-])cc3)c2)CC1	2.5	-5.7	-0.3	-11.4	30.4*
CCc1cccc(C)c1NC(=O)C1=C(C(=O)O)CCCC1	2.1	16.7	4.2	27.8*	5.2
CC(C)Oc1cc(F)ccc1-c1cc(C(=O)Nc2cccc(C(F)(F)F)c2)[nH]n1	1.0	55.2*	1.1	12.6	-10.5
O=C(NCc1ccco1)C(c1ccccc1)N(C(=O)Cc1cccs1)c1ccccc1F (configuration not stated)	9.4	58.0*	9.8	2.7	-11.3
COc1cccc(NC(=O)c2cccc(N3C(=O)C4CCC(C)CC4C3=O)c2)c1 (configuration not stated)	20.7	26.5	12.7	5.9	-15.2
CCCn1nnc2c(=O)oc3ccccc3c21	0.0	2.0	0.4	-5.1	2.1
CC1CN(C)C(C)CC1OC(=O)C(c1ccccc1)c1ccccc1 (configuration not stated)	0.6	-23.5	2.3	60.9*	-14.8
CCc1ccc(C(O)c2ncc(-c3ccccc3OC)[nH]2)cc1 (configuration not stated)	6.5	-13.0	5.0	-3.5	-6.8
CN(C)CCCN(C(=O)c1cc(-c2cccs2)nc2ccccc12)c1nc2c(F)cccc2s1	7.5	10.2	16.5	27.2*	-12.9
Cc1ccc(S(=O)(=O)N2[C@H](CC(=O)c3ccc(Cl)c(Cl)c3)OC[C@@H]2C(C)C)cc1	0.3	-9.0	-0.4	-20.5	4.4
CCOC(=O)c1c(NC(=O)COC(=O)c2ccc(Cl)nc2)sc(C(=O)N(C)C)c1C	5.2	-24.1	2.7	-12.2	7.6
C[C@H](O)C#Cc1ccc2c(c1)O[C@@H](CN(C)Cc1ccc(-c3ccccc3)cc1)[C@H](C)CN([C@@H](C)CO)S2(=O)=O	4.2	51.1*	5.8	13.0	-8.7
O=C(Nc1nc2ccc(S(=O)(=O)N3CCCC3)cc2s1)C1CCCCC1	1.8	8.0	43.5*	-6.7	-2.3
CCOC(=O)CN1C(=O)N(c2ccc(OC)cc2)[C@H]2CC3c4ccccc4C[C@]3(C)[C@@H](C(=O)N(C)C3CCCCC3)C[C@H]21 (some centres not stated)	x	-10.1	1.3	x	x
O=C(COC(=O)c1n[nH]c2ccccc12)NC(=O)NC1CCCCC1	4.9	-7.1	43.6*	3.0	3.2
Cc1cccc(C)c1NC(=O)C1(C)CSCC(=O)N1C1CCN(Cc2ccccc2)CC1 (configuration not stated)	0.1	-15.6	1.9	-3.0	6.9
COc1ccc(CN2C(=O)CCC2(C)c2nnnn2-c2ccc3c(c2)OCCO3)cc1 (configuration not stated)	0.6	-18.1	-0.4	-6.5	7.8
CC1(C(=O)NS(=O)(=O)c2cccc(C#N)c2)CCN1C(=O)Cc1cc(F)ccc1F (configuration not stated)	0.9	4.7	2.3	-11.4	4.5
Cn1cccc1/C=N/n1c(-c2ccc(C(C)(C)C)cc2)n[nH]c1=S	-2.5	52.4*	25.8	-5.8	0.9
COC(=O)c1cccc(NC(=O)CSc2nc(O)c(-c3ccccc3)c(=O)[nH]2)c1	0.9	-9.3	2.2	-5.3	24.4*
Cc1cc(C)c(C(=O)COC(=O)c2cccc(S(=O)(=O)N3CCOCC3)c2)cc1C	1.2	-12.7	-0.1	-21.9	1.9
Cc1cc(Nc2ccccc2)nc(N2CCOCC2)n1	0.5	-16.9	40.8*	-5.5	1.9
C=CC[C@H](CC(=O)N(CCO)Cc1ccccc1)C(=O)NCCOC(=O)[C@@H](CC=C)Cc1ccc(F)cc1	10.3	16.8	9.2	0.6	-8.2
Cc1cccc(S(=O)(=O)N2CCC[C@H]2C(=O)N2CCC[C@@H]2C(=O)NCc2ccccc2)c1	x	-8.1	2.4	x	x
